The target in test [1] is T1, Estrogen receptor (Mus musculus) (UniProt O08537+P19785). The test is described as follows: Anti-uterotrophic effect in mice as relative uterine weight(mg) at 15 ug. In kind it is functional. The gist of the method:
(§1)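 Immature mice received the compound sc per animal on three consecutive days, alone or with 0.4 µg estrone per animal per day. Uteri were taken 24 h after the last injection, Bouin-fixed, dried at 100 °C for 24 h and weighed. Relative uterus weight = dry weight (mg)/body weight (g) × 100; mean of 6-10 animals ± SD; Mann-Whitney U test.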
Target sequence in this assay (O08537 whole entry, looked up): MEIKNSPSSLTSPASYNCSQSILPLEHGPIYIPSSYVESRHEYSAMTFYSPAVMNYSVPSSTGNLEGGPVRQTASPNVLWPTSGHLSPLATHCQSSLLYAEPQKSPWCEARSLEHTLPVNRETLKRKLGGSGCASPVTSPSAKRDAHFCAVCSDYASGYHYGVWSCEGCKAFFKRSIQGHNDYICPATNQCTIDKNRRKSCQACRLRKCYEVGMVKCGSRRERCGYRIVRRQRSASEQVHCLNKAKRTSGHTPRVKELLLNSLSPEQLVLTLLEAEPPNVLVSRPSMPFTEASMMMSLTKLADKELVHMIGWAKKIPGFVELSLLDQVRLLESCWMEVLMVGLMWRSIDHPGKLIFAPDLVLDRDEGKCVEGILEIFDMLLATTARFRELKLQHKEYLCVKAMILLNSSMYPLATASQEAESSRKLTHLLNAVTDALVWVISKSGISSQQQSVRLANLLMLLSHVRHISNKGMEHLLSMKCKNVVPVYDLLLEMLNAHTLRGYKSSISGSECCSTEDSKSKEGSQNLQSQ
Target sequence in this assay (P19785 whole entry, looked up): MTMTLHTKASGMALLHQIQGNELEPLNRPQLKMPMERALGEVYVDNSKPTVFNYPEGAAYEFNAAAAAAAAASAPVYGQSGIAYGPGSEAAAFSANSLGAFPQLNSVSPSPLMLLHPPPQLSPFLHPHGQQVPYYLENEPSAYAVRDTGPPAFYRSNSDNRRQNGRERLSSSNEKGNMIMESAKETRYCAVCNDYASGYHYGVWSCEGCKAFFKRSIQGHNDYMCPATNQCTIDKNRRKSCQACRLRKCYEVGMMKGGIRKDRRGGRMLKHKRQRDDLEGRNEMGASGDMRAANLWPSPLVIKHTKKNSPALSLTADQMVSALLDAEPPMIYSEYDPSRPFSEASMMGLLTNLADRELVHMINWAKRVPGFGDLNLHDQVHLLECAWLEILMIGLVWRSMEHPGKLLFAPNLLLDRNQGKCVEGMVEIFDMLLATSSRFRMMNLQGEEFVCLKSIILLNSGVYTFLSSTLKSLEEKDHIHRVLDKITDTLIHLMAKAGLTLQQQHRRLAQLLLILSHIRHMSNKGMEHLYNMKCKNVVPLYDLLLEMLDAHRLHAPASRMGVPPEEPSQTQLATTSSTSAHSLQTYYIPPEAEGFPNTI

For test [2], the system named is MCF7. Briefly: Effect on Estrogen receptor positive MCF-7 human breast cancer cell proliferation at 5x10E-6M (control = 66.9+/-7.0). The class given is functional. The gist of the method:
(§2)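 MCF-7 cells were kept in MEM with 5% charcoal-treated newborn calf serum and phenol red for 2 weeks, then about 2×10^4 cells were plated per well. Compounds in 0.1% DMF were added 2 days later and renewed on day 4; DMF alone served as control. Coulter cell counts were taken on day 5; mean of six dishes ± SD; % T/C.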

Test [3] has as its target T1, Estrogen receptor (Mus musculus). Briefly: Anti-uterotrophic effect in mice as relative uterine weight(mg) at 150 ug. In kind it is functional. The gist of the method:
as §1
Target sequence in this assay (O08537 whole entry, looked up): as the sequence (O08537 whole entry, looked up) above
Target sequence in this assay (P19785 whole entry, looked up): as the sequence (P19785 whole entry, looked up) above

The subject of test [4] is MCF7. The test is described as follows: Effect on Estrogen receptor positive MCF-7 human breast cancer cell proliferation at 1x10E-6M (control = 66.9+/-7.0). In kind it is functional. The method, boiled down:
as §2

In test [5] the target is T1, Estrogen receptor (Mus musculus). The test is described as follows: Percent inhibition of estrone stimulated uterotrophic effect in mice at 15 ug. In kind it is functional. The method, boiled down:
(§3)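 Immature mice given test compound per animal sc on three consecutive days together with 0.4 μg estrone/animal/day. Killed 24 h after last injection; uteri fixed in Bouin, dried 100 °C 24 h and weighed. Inhibition = 100 − [(W_S,T − W_V)/(W_S − W_V) × 100] using relative uterus weights; 6-10 animals; Wilcoxon-Mann-Whitney U test.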
Target sequence in this assay (O08537 whole entry, looked up): as the sequence (O08537 whole entry, looked up) above
Target sequence in this assay (P19785 whole entry, looked up): as the sequence (P19785 whole entry, looked up) above

Test [6] has as its system MCF7. Briefly: Effect on [3H]thymidine incorporation into estrogen receptor positive MCF-7 human breast cancer cells at 5x10E-6M (control = 28.2+/-3.0). In kind it is functional. The gist of the method: (§4)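 MCF-7 cells in improved MEM with glutamine, gentamycin and 5% newborn calf serum, switched to charcoal-treated serum two weeks ahead; phenol red present; 37 °C, 5% CO2. About 2×10^4 cells plated per well; compound in 0.1% DMF added 2 days later, renewed on day 4; labelled 3 days later with 1 μCi [3H]thymidine per well for 2 h; cpm/dish, mean of six dishes ± SD.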

Test [7] has as its system MCF7. The test is described as follows: Effect on [3H]thymidine incorporation into estrogen receptor positive MCF-7 human breast cancer cells at 1x10E-6M. In kind it is functional. The method, boiled down: (§5)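 MCF-7 cells were grown in MEM with charcoal-treated 5% newborn calf serum and phenol red, then treated with compounds in 0.1% DMF (renewed on day 4) alongside DMF controls. They were labeled 3 days later with 1 µCi [³H]thymidine per well for 2 h, and incorporated radioactivity per dish was measured; mean of six dishes ± SD; % T/C.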

Test [8] relates to MCF7. Briefly: Effect on [3H]thymidine incorporation into estrogen receptor positive MCF-7 human breast cancer cells at 5x10E-6M. The class given is functional. The method, boiled down: as §4
Background: Dividing cells build labelled thymidine or BrdU into new DNA.

In test [9] the target is T1, Estrogen receptor (Mus musculus). The test is described as follows: Uterotrophic effect in mice as relative uterine weight(mg) at 150 ug (control = 12.3+/-3.7). The class given is functional, tissue-based. The method, boiled down: (§6)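 Immature mice dosed sc per animal on three consecutive days; vehicle controls. Killed and weighed 24 h after last injection; uteri fixed in Bouin solution 2 h, washed with alcoholic LiCl, dried at 100 °C for 24 h. Relative uterus weight = uterine dry weight (mg)/body weight (g) × 100; mean of 6-10 animals ± SD.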
Target sequence in this assay (O08537 whole entry, looked up): as the sequence (O08537 whole entry, looked up) above
Target sequence in this assay (P19785 whole entry, looked up): as the sequence (P19785 whole entry, looked up) above

Test [10] has the same target. Briefly: Percent inhibition of estrone stimulated uterotrophic effect in mice at 150 ug. The class given is functional. The method, boiled down:
as §3
Target sequence in this assay (O08537 whole entry, looked up): as the sequence (O08537 whole entry, looked up) above
Target sequence in this assay (P19785 whole entry, looked up): as the sequence (P19785 whole entry, looked up) above

Test [11] concerns MCF7. The test is described as follows: Effect on [3H]thymidine incorporation into estrogen receptor positive MCF-7 human breast cancer cells at 1*10^-6 M (control = 28.2+/-3.0). In kind it is functional. The method, boiled down: as §5
Test [12] concerns MCF7. Briefly: Effect on Estrogen receptor positive MCF-7 human breast cancer cell proliferation at 1x10E-6M. In kind it is functional. The method, boiled down:
as §2

For test [13], the target named is T1, Estrogen receptor (Mus musculus). Briefly: Uterotrophic effect in mice as relative uterine weight(mg) at 15 ug (control = 12.3+/-3.7). The class given is functional, tissue-based. The method, boiled down:
as §6
Target sequence in this assay (O08537 whole entry, looked up): as the sequence (O08537 whole entry, looked up) above
Target sequence in this assay (P19785 whole entry, looked up): as the sequence (P19785 whole entry, looked up) above

In test [14] the test system is MCF7. The test is described as follows: Effect on Estrogen receptor positive MCF-7 human breast cancer cell proliferation at 5x10E-6M. In kind it is functional. The method, boiled down:
as §2

Test [15] deals with T1, Estrogen receptor (Mus musculus). Briefly: Uterotrophic effect in mice as relative uterine weight(mg) at 250 ug (control = […]+/-1.7). The class given is functional, tissue-based.
Target sequence in this assay (P19785 whole entry, looked up, chain 1 of 2): as the sequence (P19785 whole entry, looked up) above
Target sequence in this assay (O08537 whole entry, looked up, chain 2 of 2): as the sequence (O08537 whole entry, looked up) above
The species entered for test [16] is Mus musculus. The test is described as follows: Anti-tumor activity in hormone-dependent transplant MXT mammary tumor bearing mice at 20 mg (control=388+/-269). The class given is functional, organism-based.
In test [17] the target is T1, Estrogen receptor (Mus musculus). The test is described as follows: Anti-uterotrophic effect in mice as relative uterine weight(mg) at 250 ug. The class given is functional. The gist of the method: as §1
Target sequence in this assay (P19785 whole entry, looked up, chain 1 of 2): as the sequence (P19785 whole entry, looked up) above
Target sequence in this assay (O08537 whole entry, looked up, chain 2 of 2): as the sequence (O08537 whole entry, looked up) above
The target is the same in test [18]. The test is described as follows: Anti-uterotrophic effect in hormone-dependent transplant MXT bearing mice as relative uterine weight in treated and control mice at 20 mg (control=100+/-24). In kind it is functional.
Target sequence in this assay (P19785 whole entry, looked up, chain 1 of 2): as the sequence (P19785 whole entry, looked up) above
Target sequence in this assay (O08537 whole entry, looked up, chain 2 of 2): as the sequence (O08537 whole entry, looked up) above
Test [19] shares this target. The test is described as follows: Uterotrophic effect in mice as relative uterine weight(mg) at 25 ug (control = […]+/-1.7). In kind it is functional, tissue-based.
Target sequence in this assay (P19785 whole entry, looked up, chain 1 of 2): as the sequence (P19785 whole entry, looked up) above
Target sequence in this assay (O08537 whole entry, looked up, chain 2 of 2): as the sequence (O08537 whole entry, looked up) above
Test [20] is filed under the species Mus musculus. The test is described as follows: Relative tumor weight in treated compared to control mice bearing hormone-dependent transplanted MXT mammary tumors at 20 mg. In kind it is functional, organism-based.
Test [21] has as its system MCF7. Briefly: Effect on Estrogen receptor positive MCF-7 human breast cancer cell proliferation at 1x10E-6M (control = 62.3+/-8.8). The class given is functional. The method, boiled down:
as §2

In test [22] the target is T1, Estrogen receptor (Mus musculus). Briefly: Percent inhibition of estrone stimulated uterotrophic effect in mice at 250 ug. The class given is functional. The method, boiled down:
as §3
Target sequence in this assay (P19785 whole entry, looked up, chain 1 of 2): as the sequence (P19785 whole entry, looked up) above
Target sequence in this assay (O08537 whole entry, looked up, chain 2 of 2): as the sequence (O08537 whole entry, looked up) above

The target is the same in test [23]. Briefly: Uterotrophic effect in mice as relative uterine weight(mg) at 250 ug (control = 14.6+/-2.7). The class given is functional, tissue-based. The method, boiled down: as §6
Target sequence in this assay (P19785 whole entry, looked up, chain 1 of 2): as the sequence (P19785 whole entry, looked up) above
Target sequence in this assay (O08537 whole entry, looked up, chain 2 of 2): as the sequence (O08537 whole entry, looked up) above
Test [24] deals with MCF7. Briefly: Effect on Estrogen receptor positive MCF-7 human breast cancer cell proliferation at 5x10E-6M (control = 62.3+/-8.8). In kind it is functional. The gist of the method: as §2
The test system of test [25] is MCF7. Briefly: Effect on [3H]thymidine incorporation into estrogen receptor positive MCF-7 human breast cancer cells at 5x10E-6M (control = 43.4+/-1.8). The class given is functional. The gist of the method:
as §4

Test [26] relates to MCF7. Briefly: Effect on [3H]thymidine incorporation into estrogen receptor positive MCF-7 human breast cancer cells at 1x10E-6M (control = 43.4+/-1.8). The class given is functional. The gist of the method:
as §5

In test [27] the target is T1, Estrogen receptor (Mus musculus). Briefly: Uterotrophic effect in mice as relative uterine weight(mg) at 25 ug (control = 14.6+/-2.7). The class given is functional, tissue-based. The method, boiled down: as §6
For test [28] the target is unchanged. The test is described as follows: Anti-uterotrophic effect in hormone-dependent transplant MXT bearing mice as relative uterine weight in treated and control mice at 10 mg (control=100+/-30). In kind it is functional.
Test [29] shares this target. Briefly: Uterotrophic effect in mice as relative uterine weight(mg) at 25 ug (control = 12.4+/-3.7). In kind it is functional, tissue-based. The method, boiled down: as §6
Test [30] has the same target. The test is described as follows: Anti-uterotrophic effect in hormone-dependent transplant MXT bearing mice as relative uterine weight in treated and control mice at 20 mg (control=100+/-30). In kind it is functional.
Test [31] has the same target. The test is described as follows: Uterotrophic effect in mice as relative uterine weight(mg) at 250 ug (control = 12.4+/-3.7). The class given is functional, tissue-based. The gist of the method: as §6
The species entered for test [32] is Mus musculus. Briefly: Relative tumor weight in treated compared to control mice bearing hormone-dependent transplanted MXT mammary tumors at 10 mg. The class given is functional, organism-based.
In test [33] the test system is MCF7. Briefly: Effect on [3H]thymidine incorporation into estrogen receptor positive MCF-7 human breast cancer cells at 1x10E-6M (control = 7.7+/-0.8). The class given is functional. The gist of the method:
as §5

In test [34] the test system is MCF7. The test is described as follows: Effect on [3H]thymidine incorporation into estrogen receptor positive MCF-7 human breast cancer cells at 5x10E-6M (control = 7.7+/-0.8). The class given is functional. The method, boiled down:
as §4

The subject of test [35] is MCF7. Briefly: Effect on Estrogen receptor positive MCF-7 human breast cancer cell proliferation at 1x10E-6M (control = 22.3+/-3.3). In kind it is functional. The method, boiled down: as §2
The species named for test [36] is Mus musculus. Briefly: Anti-tumor activity in hormone-dependent transplant MXT mammary tumor bearing mice at 20 mg (control=534+/-652). The class given is functional, organism-based.
In test [37] the test system is MCF7. The test is described as follows: Effect on Estrogen receptor positive MCF-7 human breast cancer cell proliferation at 5x10E-6M (control = 22.3+/-3.3). In kind it is functional. The gist of the method: as §2
Test [38] is filed under the species Mus musculus. The test is described as follows: Anti-tumor activity in hormone-dependent transplant MXT mammary tumor bearing mice at 10 mg (control=534+/-652). In kind it is functional, organism-based.

A word on the inhibition: it is the percentage by which the read-out fell short of the control. High values mean strong suppression, low ones little suppression. As usually defined, the T/C is the ratio of treated to control.

As to `Cc1c(-c2ccc(O)cc2)n(CCCCCNCc2ccccn2)c2ccc(O)cc12`, the Relative uterus weight in test [1] turned out to be 42.6 mg; in test [3], 44 mg; in test [9], 13.3 mg; in test [13] it was 16.4 mg. The Cell no/dish in the test on MCF7 [2] is 287000; with MCF7 [4], 430000. Besides, the inhibition turned out to be 9% in test [5] and 5% in test [10]. Further, the Activity stood at 18900 in the test with MCF7 [6] and 21600 with MCF7 [11]. In addition, the T/C is 76% in the test on MCF7 [7], 67% with MCF7 [8], 64% with MCF7 [12] and 43% in the test on MCF7 [14].

For the molecule “[5-hydroxy-3-methyl-2-(4-hydroxyphenyl)-1-[omega-[(2-pyridylmethyl(1-ethyl))amino]hexyl]indole]dichloroplatinum (II) complex”, the Relative uterus weight in test [15] was 35.7 mg; in test [17], 48 mg; in [19], 20.2 mg. The same molecule gave a Tumor weight in the test filed under Mus musculus [16] of 80 mg. For the same molecule, the T/C in [18] came out at 104%; in the test filed under Mus musculus [20], 21%.

For the molecule “[5-hydroxy-3-methyl-2-(4-hydroxyphenyl)-1-[omega-[(2-pyridylmethyl)amino]butyl]indole]dichloroplatinum (II) complex”, the Cell no/dish was 554000 with MCF7 [21] and 489000 in the test with MCF7 [24]. In test [22], this molecule came in with an inhibition of 5%. Besides, the Relative uterus weight in test [23] was 14.8 mg; in test [17], 51.8 mg; in [27], 21.5 mg. Also, the Activity is 29500 in the test with MCF7 [25] and 38400 with MCF7 [26]. In addition, the T/C is 88% in the test with MCF7 [7], 68% in the test with MCF7 [8], 89% with MCF7 [12] and 79% in the test with MCF7 [14].

On to “[5-hydroxy-3-methyl-2-(4-hydroxyphenyl)-1-[omega-[(2-pyridylmethyl)amino]hexyl]indole]dichloroplatinum (II) complex”, for which the T/C was 92% in [28]; 113% in test [30]; 36% in the test listed under Mus musculus [32]; 18% in the test with MCF7 [7]; 12% in the test on MCF7 [8]; 52% with MCF7 [12]. Further, the T/C stood at 22% in the test listed under Mus musculus [20] and 56% in the test with MCF7 [14]. For the same molecule, the Relative uterus weight was determined as 20.2 mg in test [29], 56.3 mg in test [17] and 22.5 mg in test [31]. The figures for the Activity with MCF7 [33] and in the test with MCF7 [34] were 1400 and 900, respectively. The Cell no/dish in the test on MCF7 [35] amounted to 116000; in the test on MCF7 [37], 124000. Further, the Tumor weight in the test filed under Mus musculus [36] is 121 mg; in the test filed under Mus musculus [38] it was 195 mg.

Values taken from ChEMBL document CHEMBL1125823, “2-Phenylindole-linked [2-(aminoalkyl)pyridine]dichloroplatinum(II): complexes with a selective action on estrogen receptor positive mammary tumors” (1991).
